Data: ChEMBL document CHEMBL5331120, “Stapled β-Hairpin Antimicrobial Peptides with Improved Stability and Activity against Drug-Resistant Gram-Negative Bacteria” (J Med Chem, 2023)
Converted amounts (≈) assume the structure as drawn. The source made the active and inactive calls. The rule behind the calls is not given here.

What was measured:
Pseudomonas aeruginosa = test: Antimicrobial activity against Pseudomonas aeruginosa ATCC 9027 assessed as inhibition of bacterial growth incubated for 18 hrs by broth microdilution method; format: functional
In short: (§1)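 Standard broth microdilution in MHB. Overnight culture (37 °C, 120 rpm) adjusted to OD600 0.07 and diluted 1000× to 3 × 10^5 CFU/mL. Peptides serially diluted in triplicate, 18 h at 37 °C with 120 rpm shaking. Growth read as OD600; MIC is the lowest concentration with no visible growth. Colistin served as control for Gram-negatives, vancomycin for S. aureus.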

Escherichia coli [1] = test: Antimicrobial activity against colistin resistant Escherichia coli clinical isolate R1 harboring mcr-1 gene assessed as fold reduction in MIC incubated for 18 hrs by broth microdilution method; format: functional
Escherichia coli [2] = test: Antimicrobial activity against Escherichia coli ATCC 25922 assessed as inhibition of bacterial growth compound pretreated for 1 hr with trypsin and measured after 18 hrs by broth microdilution method; format: functional, organism-based
In short: (§2)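 Peptide incubated with trypsin at a 1:2000 trypsin/peptide molar ratio (e.g., 1 mM peptide with 0.5 μM trypsin), 37 °C, 1 h. Reaction stopped at 80 °C for 10 min, then serially diluted against E. coli in MHB broth microdilution. Inoculum 3 × 10^5 CFU/mL, 37 °C, 120 rpm, 18 h, read by OD600, triplicates. Fold change in MIC taken versus untreated control.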

Erythrocyte = test: Hemolytic activity in human RBC upto 128 uM incubated for 1 hr by absorbance based analysis; format: toxicity, cell-based
In short: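 Washed human RBCs from healthy volunteers at 4% in PBS. Peptide at 4–128 μM, 37 °C for 1 h. Supernatant after 1000g, 10 min spin read at OD540. 1% Triton X-100 gave full lysis; % hemolysis derived and HC50 estimated.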

Escherichia coli [3] = test: Antimicrobial activity against Escherichia coli ATCC 25922 assessed as inhibition of bacterial growth incubated for 18 hrs in presence of 10% fetal bovine serum by broth microdilution method; format: functional, organism-based
In short: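 E. coli broth microdilution in MHB containing 10% fetal bovine serum. Inoculum 3 × 10^5 CFU/mL, diluted from an OD600 0.07 suspension. Incubated 18 h at 37 °C with 120 rpm shaking, OD600 read, triplicates. Fold change in MIC calculated against control MIC.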

Escherichia coli [4] = test: Antimicrobial activity against Escherichia coli ATCC 25922 assessed as inhibition of bacterial growth incubated for 18 hrs by broth microdilution method; format: functional; in short: as §1
Escherichia coli [5] = test: Antimicrobial activity against colistin/carbapenem resistant Escherichia coli clinical isolate R3 harboring NDM-7 and OXA-181 gene assessed as fold reduction in MIC incubated for 18 hrs by broth microdilution method; format: functional
Escherichia coli [6] = test: Antimicrobial activity against colistin/carbapenem resistant Escherichia coli clinical isolate R2 harboring mcr-1 and NDM-1 gene assessed as fold reduction in MIC incubated for 18 hrs by broth microdilution method; format: functional
Staphylococcus aureus = test: Antimicrobial activity against Staphylococcus aureus ATCC 29737 assessed as inhibition of bacterial growth incubated for 18 hrs by broth microdilution method; format: functional, organism-based; in short: as §1
Trypsin = Trypsin (Homo sapiens, UniProt P07477+P07478+P35030); test: Stability of compound assessed as trypsin (unknown origin) mediated compound degradation by measuring parent compound remaining measured after 1.5 hrs by RP-HPLC analysis; format: ADME, protein assay
In short: (§3)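 Peptide with trypsin at a 1:2000 trypsin/peptide molar ratio, 37 °C, sampled at 15, 30, 60 and 90 min. Reaction stopped with an equal volume of 50% acetonitrile/1% TFA. Analysed on C18 RP-HPLC with UV at 220 nm; intact peptide given as % of AUC.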

Escherichia coli [7] = test: Antimicrobial activity against colistin/carbapenem resistant Escherichia coli clinical isolate R2 harboring mcr-1 and NDM-1 gene assessed as inhibition of bacterial growth incubated for 18 hrs by broth microdilution method; format: functional, organism-based
In short: (§4)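 Overnight MHB culture (37 °C, 120 rpm) adjusted to OD600 0.07 (~10^8 CFU/mL), then diluted 1000× to 3 × 10^5 CFU/mL. Peptides serially diluted with the bacterial suspension in triplicate, shaken at 37 °C, 120 rpm for 18 h, then OD600 read. MIC is the lowest concentration with no visible growth. Colistin as positive control.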

Escherichia coli [8] = test: Antimicrobial activity against colistin resistant Escherichia coli clinical isolate R1 harboring mcr-1 gene assessed as inhibition of bacterial growth incubated for 18 hrs by broth microdilution method; format: functional, organism-based; in short: as §4
[9] = Stability of compound assessed as trypsin (unknown origin) mediated compound degradation by measuring parent compound remaining measured after 1 hr by RP-HPLC analysis; format: ADME, protein assay; settings: human, read-out: Stability; in short: as §3
Escherichia coli [10] = test: Antimicrobial activity against Escherichia coli ATCC 25922 assessed as fold increase in MIC compound pretreated for 1 hr with trypsin and measured after 18 hrs by broth microdilution method relative to control; format: functional; settings: trypsin pretreatment 1 hr; MIC measured after 18 hrs; in short: as §2
Escherichia coli [11] = test: Antimicrobial activity against colistin/carbapenem resistant Escherichia coli clinical isolate R3 harboring NDM-7 and OXA-181 gene assessed as inhibition of bacterial growth incubated for 18 hrs by broth microdilution method; format: functional, organism-based

| remaining at 1 h [9] [%] | Compound | Activity (Pseudomonas aeruginosa) | fold change (FC) (Escherichia coli [1]) | Activity (Escherichia coli [2]) | Activity (Erythrocyte) | Activity (Escherichia coli [3]) | Activity (Escherichia coli [4]) | fold change (FC) (Escherichia coli [5]) | fold change (FC) (Escherichia coli [6]) | Activity (Staphylococcus aureus) | remaining at 1.5 h (Trypsin; trypsin, read-out: Stability) [%] | MIC (Pseudomonas aeruginosa) [µM] | Activity (Escherichia coli [7]) | MIC (Escherichia coli [4]) [µM] | Activity (Escherichia coli [8]) | fold change (FC) (Escherichia coli [10]) | Stability (Trypsin; 1.5 h) | Activity (Escherichia coli [11]) |
| --- | --- | --- | --- | --- | --- | --- | --- | --- | --- | --- | --- | --- | --- | --- | --- | --- | --- | --- |
|  | CC(C)C[C@@H]1NC(=O)[C@H](CCCCN)NC(=O)[C@@H]2CC/C=C/CC[C@H](NC(=O)[C@H](CCCCN)NC(=O)[C@H](CC(C)C)NC(=O)[C@H](CCCCN)NC(=O)[C@@H](N)CC/C=C/CC[C@@H](C(=O)O)NC(=O)[C@H](CCCCN)NC1=O)C(=O)N[C@@H](CCCCN)C(=O)N1CCC[C@@H]1C(=O)NCC(=O)N[C@@H](CCCCN)C(=O)N2 | inactive | 2 | Active | Non-Toxic | Active | inactive | 2 | 2 | inactive |  |  |  |  |  |  |  |  |
|  | CC(C)C[C@@H]1NC(=O)[C@H](CCCCN)NC(=O)CNC(=O)[C@H]2CCCN2C(=O)[C@H](CCCCN)NC(=O)[C@H](CC(C)C)NC(=O)[C@H](CCCCN)NC(=O)[C@@H]2CC/C=C\CC[C@H](NC(=O)[C@H](CCCCN)NC1=O)C(=O)N[C@@H](CCCCN)C(=O)N[C@H](C(=O)O)CC/C=C\CC[C@H](N)C(=O)N[C@@H](CCCCN)C(=O)N2 | inactive |  | Active | Non-Toxic | Active | inactive |  |  | inactive |  |  |  |  |  |  |  |  |
|  | CC(C)C[C@H](NC(=O)[C@H](CCCCN)NC(=O)[C@H](CC(C)C)NC(=O)[C@H](CCCCN)NC(=O)[C@@H]1CC/C=C/CC[C@H](NC(=O)[C@H](CCCCN)NC(=O)[C@H](CC(C)C)NC(=O)[C@H](CCCCN)NC(=O)[C@@H](N)CC(C)C)C(=O)N[C@@H](CCCCN)C(=O)N2CCC[C@@H]2C(=O)NCC(=O)N[C@@H](CCCCN)C(=O)N1)C(=O)O |  |  | Active | Non-Toxic | Active |  |  |  | inactive | > 40 | 8 (≈ 12.7 µg/mL) | Active | 8 (≈ 12.7 µg/mL) | Active |  |  |  |
|  | CC(C)C[C@@H]1NC(=O)[C@H](CCCCN)NC(=O)[C@@H]2CCC/C=C\CC[C@H](NC(=O)[C@H](CCCCN)NC(=O)[C@H](CC(C)C)NC(=O)[C@H](CCCCN)NC(=O)[C@@H](N)CC/C=C/CCC[C@@H](C(=O)O)NC(=O)[C@H](CCCCN)NC1=O)C(=O)N[C@@H](CCCCN)C(=O)N1CCC[C@@H]1C(=O)NCC(=O)N[C@@H](CCCCN)C(=O)N2 | inactive | 2 | Active | Non-Toxic | Active | inactive | 2 | 2 | inactive |  |  |  |  |  |  |  |  |
| < 10 | CC(C)C[C@H](NC(=O)[C@H](CCCCN)NC(=O)[C@H](CC(C)C)NC(=O)[C@H](CCCCN)NC(=O)[C@@H]1CCC/C=C/CC[C@H](NC(=O)[C@H](CCCCN)NC(=O)[C@H](CC(C)C)NC(=O)[C@H](CCCCN)NC(=O)[C@@H](N)CC(C)C)C(=O)N[C@@H](CCCCN)C(=O)N2CCC[C@@H]2C(=O)NCC(=O)N[C@@H](CCCCN)C(=O)N1)C(=O)O |  |  |  | Non-Toxic |  |  |  |  | inactive |  |  |  |  |  | >=2 |  |  |
|  | CC(C)C[C@@H]1NC(=O)[C@H](CCCCN)NC(=O)CNC(=O)[C@H]2CCCN2C(=O)[C@H](CCCCN)NC(=O)[C@H](CC(C)C)NC(=O)[C@H](CCCCN)NC(=O)[C@@H]2CC/C=C\CCC[C@H](NC(=O)[C@H](CCCCN)NC1=O)C(=O)N[C@@H](CCCCN)C(=O)N[C@H](C(=O)O)CC/C=C/CCC[C@H](N)C(=O)N[C@@H](CCCCN)C(=O)N2 | inactive | 2 | Active | Non-Toxic | Active | inactive | 2 | 2 | inactive |  |  |  |  |  |  | Unstable |  |
|  | CC(C)C[C@H](NC(=O)[C@H](CCCCN)NC(=O)[C@@H]1CC/C=C/CC[C@H](NC(=O)[C@H](CCCCN)NC(=O)[C@@H](N)CC(C)C)C(=O)N[C@@H](CCCCN)C(=O)N[C@@H](CC(C)C)C(=O)N[C@@H](CCCCN)C(=O)N2CCCC2C(=O)NCC(=O)N[C@@H](CCCCN)C(=O)N[C@@H](CC(C)C)C(=O)N[C@@H](CCCCN)C(=O)N1)C(=O)O (single isomer, unassigned) |  |  |  | Non-Toxic |  |  |  |  | inactive |  | 8 (≈ 12.7 µg/mL) | Active | 8 (≈ 12.7 µg/mL) | Active | >=2 |  |  |
| < 10 | CC(C)C[C@H](NC(=O)[C@H](CCCCN)NC(=O)[C@@H]1CCC/C=C/CC[C@H](NC(=O)[C@H](CCCCN)NC(=O)[C@@H](N)CC(C)C)C(=O)N[C@@H](CCCCN)C(=O)N[C@@H](CC(C)C)C(=O)N[C@@H](CCCCN)C(=O)N2CCCC2C(=O)NCC(=O)N[C@@H](CCCCN)C(=O)N[C@@H](CC(C)C)C(=O)N[C@@H](CCCCN)C(=O)N1)C(=O)O (single isomer, unassigned) |  |  |  | Non-Toxic |  |  |  |  | inactive |  | 8 (≈ 12.8 µg/mL) |  | 8 (≈ 12.8 µg/mL) |  | >=2 |  |  |

| Compound | remaining at 1 h [9] [%] | Activity (Pseudomonas aeruginosa) | fold change (FC) (Escherichia coli [1]) | Activity (Escherichia coli [2]) | Activity (Erythrocyte) | Activity (Escherichia coli [3]) | Activity (Escherichia coli [4]) | fold change (FC) (Escherichia coli [5]) | fold change (FC) (Escherichia coli [6]) | Activity (Staphylococcus aureus) | remaining at 1.5 h (Trypsin; trypsin, read-out: Stability) [%] | MIC (Pseudomonas aeruginosa) [µM] | Activity (Escherichia coli [7]) | MIC (Escherichia coli [4]) [µM] | Activity (Escherichia coli [8]) | fold change (FC) (Escherichia coli [10]) | Stability (Trypsin; 1.5 h) | Activity (Escherichia coli [11]) |
| --- | --- | --- | --- | --- | --- | --- | --- | --- | --- | --- | --- | --- | --- | --- | --- | --- | --- | --- |
| CC(C)C[C@@H]1NC(=O)[C@H](CCCCN)NC(=O)CNC(=O)C2CCCN2C(=O)[C@H](CCCCN)NC(=O)[C@H](CC(C)C)NC(=O)[C@H](CCCCN)NC(=O)[C@H](CC(C)C)NC(=O)[C@H](CCCCN)NC(=O)[C@@H](N)CC/C=C/CCC[C@@H](C(=O)O)NC(=O)[C@H](CCCCN)NC(=O)[C@H](CC(C)C)NC(=O)[C@H](CCCCN)NC1=O (single isomer, unassigned) | < 10 |  |  |  | Non-Toxic |  |  |  |  | inactive |  | 8 (≈ 12.8 µg/mL) | Active | 8 (≈ 12.8 µg/mL) | Active | >=2 |  | Active |
